Measured values reported in ChEMBL document CHEMBL5303300, “EUbOPEN Chemogenomics Library - Multiplex” (2023).
Several values for one entry are separate records, joined by “and”; a condition that tells them apart may be missing. Identical values can stand only once.

Experiments:
Fibroblast = experiment: Multiplex assay against human fibroblast; type: toxicity, cell-based; conditions: number of replicates 2
Outline: (§1)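 Tubulin, mitochondrial-mass and membrane-permeability phenotypes are per cents of healthy-nucleus cells. Cells were gated by CellPathfinder machine learning into Hoechst high-intensity objects or normal cells, normal cells into healthy, pyknosed or fragmented nuclei, and pyknosed cells into mitotic or apoptotic. Before that, live cells stained at seeding with Hoechst33342, BioTracker Green Microtubule Cytoskeleton Dye, MitoTracker Red and Annexin V Alexa Fluor 680 were imaged on a CQ1 microscope at 37°C and 5% CO2 after compound addition.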

U2OS = experiment: Multiplex assay against U2OS; type: toxicity, cell-based; conditions: human, number of replicates 2; outline: as §1
[1] = 12 h, 1 µM, compound concentration 1 uM
[2] = 12 h, 10 µM, compound concentration 10 uM
[3] = 24 h, 1 µM, compound concentration 1 uM
[4] = 24 h, 10 µM, compound concentration 10 uM
[5] = 48 h, 1 µM, compound concentration 1 uM
[6] = 48 h, 10 µM, compound concentration 10 uM

CCn1c(-c2nonc2N)nc2cncc(C(=O)N3CC[C@H](N)C3)c21.Cl
Population Apoptotic (%) (Fibroblast; [1]): 33% and 45% | Population Fragmented Nuclei (%) (Fibroblast; [1]): 6% and 11% | Population Healthy Nuclei (%) (Fibroblast; [1]): 73% and 74% | Population Hoechst High Intensity Objects (%) (Fibroblast; [1]): 0% | Population Membrane Permeable-Phenotype (%) (Fibroblast; [1]): 6% and 1% | Population Mitochondria Different-Phenotype (%) (Fibroblast; [1]): 0% and 1% | Population Mitotic Cells (%) (Fibroblast; [1]): 66% and 54% | Population Normal (%) (Fibroblast; [1]): 100% | Population Pyknosed Nuclei (%) (Fibroblast; [1]): 19% and 13% | Population Tubulin-Different-Phenotype (%) (Fibroblast; [1]): 2% and 4% | Total Cell Count (Fibroblast; [1]): 202 and 240 | Population Apoptotic (%) (Fibroblast; [2]): 9% and 19% | Population Fragmented Nuclei (%) (Fibroblast; [2]): 6% and 12% | Population Healthy Nuclei (%) (Fibroblast; [2]): 65% and 67% | Population Hoechst High Intensity Objects (%) (Fibroblast; [2]): 0% | Population Membrane Permeable-Phenotype (%) (Fibroblast; [2]): 3% and 1% | Population Mitochondria Different-Phenotype (%) (Fibroblast; [2]): 1% and 2% | Population Mitotic Cells (%) (Fibroblast; [2]): 90% and 80% | Population Normal (%) (Fibroblast; [2]): 99% and 100% | Population Pyknosed Nuclei (%) (Fibroblast; [2]): 28% and 20% | Population Tubulin-Different-Phenotype (%) (Fibroblast; [2]): 11% and 6% | Total Cell Count (Fibroblast; [2]): 196 and 295 | Population Apoptotic (%) (Fibroblast; [3]): 50% and 69% | Population Fragmented Nuclei (%) (Fibroblast; [3]): 4% and 10% | Population Healthy Nuclei (%) (Fibroblast; [3]): 83% and 78% | Population Hoechst High Intensity Objects (%) (Fibroblast; [3]): 0% | Population Membrane Permeable-Phenotype (%) (Fibroblast; [3]): 4% and 2% | Population Mitochondria Different-Phenotype (%) (Fibroblast; [3]): 0% | Population Mitotic Cells (%) (Fibroblast; [3]): 50% and 30% | Population Normal (%) (Fibroblast; [3]): 100% | Population Pyknosed Nuclei (%) (Fibroblast; [3]): 11% | Population Tubulin-Different-Phenotype (%) (Fibroblast; [3]): 2% and 5% | Total Cell Count (Fibroblast; [3]): 191 and 224 | Population Apoptotic (%) (Fibroblast; [4]): 23% | Population Fragmented Nuclei (%) (Fibroblast; [4]): 8% and 10% | Population Healthy Nuclei (%) (Fibroblast; [4]): 76% and 77% | Population Hoechst High Intensity Objects (%) (Fibroblast; [4]): 0% | Population Membrane Permeable-Phenotype (%) (Fibroblast; [4]): 2% and 0% | Population Mitochondria Different-Phenotype (%) (Fibroblast; [4]): 4% and 2% | Population Mitotic Cells (%) (Fibroblast; [4]): 76% | Population Normal (%) (Fibroblast; [4]): 100% | Population Pyknosed Nuclei (%) (Fibroblast; [4]): 15% and 11% | Population Tubulin-Different-Phenotype (%) (Fibroblast; [4]): 10% and 3% | Total Cell Count (Fibroblast; [4]): 196 and 266 | Population Apoptotic (%) (Fibroblast; [5]): 86% and 66% | Population Fragmented Nuclei (%) (Fibroblast; [5]): 6% and 10% | Population Healthy Nuclei (%) (Fibroblast; [5]): 85% | Population Hoechst High Intensity Objects (%) (Fibroblast; [5]): 0% | Population Membrane Permeable-Phenotype (%) (Fibroblast; [5]): 3% and 2% | Population Mitochondria Different-Phenotype (%) (Fibroblast; [5]): 0% | Population Mitotic Cells (%) (Fibroblast; [5]): 13% and 33% | Population Normal (%) (Fibroblast; [5]): 100% | Population Pyknosed Nuclei (%) (Fibroblast; [5]): 7% and 4% | Population Tubulin-Different-Phenotype (%) (Fibroblast; [5]): 1% and 3% | Total Cell Count (Fibroblast; [5]): 196 and 220 | Population Apoptotic (%) (Fibroblast; [6]): 57% and 69% | Population Fragmented Nuclei (%) (Fibroblast; [6]): 11% and 9% | Population Healthy Nuclei (%) (Fibroblast; [6]): 72% and 80% | Population Hoechst High Intensity Objects (%) (Fibroblast; [6]): 0% | Population Membrane Permeable-Phenotype (%) (Fibroblast; [6]): 2% and 1% | Population Mitochondria Different-Phenotype (%) (Fibroblast; [6]): 0% | Population Mitotic Cells (%) (Fibroblast; [6]): 42% and 30% | Population Normal (%) (Fibroblast; [6]): 100% and 99% | Population Pyknosed Nuclei (%) (Fibroblast; [6]): 15% and 9% | Population Tubulin-Different-Phenotype (%) (Fibroblast; [6]): 2% and 3% | Total Cell Count (Fibroblast; [6]): 184 and 264 | Population Apoptotic (%) (U2OS; [1]): 50% and 90% | Population Fragmented Nuclei (%) (U2OS; [1]): 13% and 3% | Population Healthy Nuclei (%) (U2OS; [1]): 73% and 87% | Population Hoechst High Intensity Objects (%) (U2OS; [1]): 0% | Population Membrane Permeable-Phenotype (%) (U2OS; [1]): 0% and 1% | Population Mitochondria Different-Phenotype (%) (U2OS; [1]): 4% and 0% | Population Normal (%) (U2OS; [1]): 100% | Population Pyknosed Nuclei (%) (U2OS; [1]): 13% and 9% | Population Tubulin-Different-Phenotype (%) (U2OS; [1]): 72% and 77% | Population Apoptotic (%) (U2OS; [2]): 75% and 35% | Population Healthy Nuclei (%) (U2OS; [2]): 69% and 78% | Population Hoechst High Intensity Objects (%) (U2OS; [2]): 0% | Population Membrane Permeable-Phenotype (%) (U2OS; [2]): 5% and 0% | Population Mitochondria Different-Phenotype (%) (U2OS; [2]): 0% | Population Mitotic Cells (%) (U2OS; [2]): 25% and 64% | Population Normal (%) (U2OS; [2]): 100% | Population Pyknosed Nuclei (%) (U2OS; [2]): 8% and 16% | Population Tubulin-Different-Phenotype (%) (U2OS; [2]): 67% and 87% | Population Apoptotic (%) (U2OS; [3]): 80% and 96% | Population Fragmented Nuclei (%) (U2OS; [3]): 5% and 3% | Population Healthy Nuclei (%) (U2OS; [3]): 80% and 87% | Population Hoechst High Intensity Objects (%) (U2OS; [3]): 0% | Population Membrane Permeable-Phenotype (%) (U2OS; [3]): 7% and 0% | Population Mitochondria Different-Phenotype (%) (U2OS; [3]): 3% and 1% | Population Normal (%) (U2OS; [3]): 100% | Population Pyknosed Nuclei (%) (U2OS; [3]): 14% and 9% | Population Tubulin-Different-Phenotype (%) (U2OS; [3]): 71% and 79% | Population Apoptotic (%) (U2OS; [4]): 55% and 57%
